Assay results collected from several papers.
Each line is one published result; the experiments were not run side by side.
ABL1 E255K phosphorylated: Tyrosine-protein kinase ABL1, phosphorylated (ABL1, Homo sapiens, UniProt P00519, E255K)
ABL1 T315I: Tyrosine-protein kinase ABL1 (ABL1, Homo sapiens, UniProt P00519, T315I)
ABL1 T315I phosphorylated: Tyrosine-protein kinase ABL1, phosphorylated (ABL1, Homo sapiens, UniProt P00519, T315I)
ABL1 F317L phosphorylated: Tyrosine-protein kinase ABL1, phosphorylated (ABL1, Homo sapiens, UniProt P00519, F317L)
ABL1 H396P non-phosphorylated: Tyrosine-protein kinase ABL1, non-phosphorylated (ABL1, Homo sapiens, UniProt P00519, H396P)
ABL1 H396P phosphorylated: Tyrosine-protein kinase ABL1, phosphorylated (ABL1, Homo sapiens, UniProt P00519, H396P)
ABL1 phosphorylated: Tyrosine-protein kinase ABL1, phosphorylated (ABL1, Homo sapiens, UniProt P00519)
ABL1 Y253F phosphorylated: Tyrosine-protein kinase ABL1, phosphorylated (ABL1, Homo sapiens, UniProt P00519, Y253F)
ABL1 E255K: Tyrosine-protein kinase ABL1 (ABL1, Homo sapiens, UniProt P00519, E255K)

O=C(c1ccc(Nc2ncc(Cl)c(-c3ccc(Cl)s3)n2)cc1)N1CCC(N2CCCC2)CC1
remaining binding (ABL1 E255K phosphorylated; binding, competition with immobilised ligand; 1 µM): 4.3%

CN(C)c1nccc(-c2cnc3ncccn23)n1
remaining binding (ABL1 T315I; binding; 1 µM): 52%

CNC(=O)[C@@H]1CC[C@@H](n2c(-c3ccc4cnccc4c3)nc3ccc(C(=O)NCc4cccc(C(N)=O)c4)cc32)C1
remaining binding (ABL1 T315I phosphorylated; binding, competition with immobilised ligand; 1 µM): 100%

O=C(NCCCN1CCOCC1)c1ccc(Nc2ncc(Cl)c(-c3ccc(Cl)s3)n2)cc1
remaining binding (ABL1 F317L phosphorylated; binding, competition with immobilised ligand; 1 µM): 80%

c1cnn2ncc(-c3ccnc(N4CCC45COC5)n3)c2c1
remaining binding (Tyrosine-protein kinase ABL1 (ABL1, Homo sapiens, UniProt P00519, Q252H); binding; 1 µM): 69%

CCN1CCN(Cc2ccc(C(=O)Nc3ccc(C)c(Oc4ccc5c(c4)CC(=O)N5)c3)cc2C(F)(F)F)CC1
remaining binding (Tyrosine-protein kinase ABL1, non-phosphorylated (ABL1, Homo sapiens, UniProt P00519, Q252H); binding, competition with immobilised ligand; 1 µM): 3%

Cc1cnn2ncc(-c3ccnc(N(C)C)n3)c2c1
remaining binding (Tyrosine-protein kinase ABL1 (ABL1, Homo sapiens, UniProt P00519, H396P); binding; 1 µM): 81%

C=CC(=O)N1CCC(C(=O)NCC(=O)N2CCN(c3nc(-c4cnc(N)nc4C(F)F)nc(N4CCOCC4)n3)CC2)CC1
remaining binding (Tyrosine-protein kinase ABL1, phosphorylated (ABL1, Homo sapiens, UniProt P00519, F317I); binding, competition with immobilised ligand; 1 µM): 94%

CN1CCN(c2ccc(Nc3nccc(-c4ccccc4)n3)cc2C(F)(F)F)CC1
remaining binding (Tyrosine-protein kinase ABL1 (ABL1, Homo sapiens, UniProt P00519, Y253F); binding; 10 µM): 16%

CC(C)(O)c1cncc(-c2nc3ccc(F)cc3n2C2CC2)c1
remaining binding (ABL1 H396P non-phosphorylated; cell-free assay, competition with immobilised ligand; 1 µM): 85%

O=C(c1ccc(Nc2nccc(-c3cc4ccccc4s3)n2)cc1)N1CCC(N2CCCC2)CC1
remaining binding (Tyrosine-protein kinase ABL1, phosphorylated (ABL1, Homo sapiens, UniProt P00519, M351T); binding, competition with immobilised ligand; 1 µM): 17%

CCCCN(CCCC)C(=O)CN1C[C@@H](c2cc(OC)c3c(c2)OCO3)[C@H](C(=O)O)[C@H]1CC(C)(C)CCC
remaining binding (ABL1 F317L phosphorylated; cell-free assay, competition with immobilised ligand; 1 µM): 93.5%

C[C@@H](c1ccc(-n2cnc3c(N)ncnc32)cc1)N1CCc2nn(C)c(Cc3ccccc3)c2C1=O
remaining binding (ABL1 E255K phosphorylated; binding, competition with immobilised ligand; 0.1 µM): 70%

COc1cnc(Nc2cccc(S(N)(=O)=O)c2)nc1N1CCN(c2ccccc2)C(=O)C1
remaining binding (ABL1 H396P phosphorylated; binding, competition with immobilised ligand; 1 µM): 97%

C[C@H]1CCN(c2nccc(-c3cnn4ncccc34)n2)C1
remaining binding (ABL1 phosphorylated; binding; 1 µM): 59%

CCOC(=O)c1cc2cc(-c3cc(C(=O)NCc4ccc(C(=O)O)cc4)nn3C)ccc2[nH]1
remaining binding (ABL1 H396P phosphorylated; cell-free assay, competition with immobilised ligand; 0.1 µM): 85%

O=C(NCCCN1CCOCC1)c1ccc(Nc2nccc(-c3cc4ccccc4s3)n2)cc1
remaining binding (ABL1 H396P non-phosphorylated; binding, competition with immobilised ligand; 1 µM): 24%

COc1cnc(Nc2cccc(S(N)(=O)=O)c2)nc1N1CCN(c2ccccc2)CC1
remaining binding (ABL1 phosphorylated; binding, competition with immobilised ligand; 1 µM): 79%

Cc1cnc(Nc2ccc(C(=O)N3CCC(N4CCCC4)CC3)cc2)nc1-c1cc2ccccc2s1
remaining binding (Tyrosine-protein kinase ABL1, non-phosphorylated (ABL1, Homo sapiens, UniProt P00519); binding, competition with immobilised ligand; 1 µM): 2.7%

CN(C)CC#Cc1ccc(OCCCc2sc(N3CCc4cccc(C(=O)Nc5nc6ccccc6s5)c4C3)nc2C(=O)O)c(F)c1
remaining binding (ABL1 T315I phosphorylated; cell-free assay, competition with immobilised ligand; 1 µM): 92%

O=C(c1ccc(Nc2ncc(Cl)c(-c3cc4ccccc4s3)n2)cc1)N1CCC(N2CCCC2)CC1
remaining binding (ABL1 H396P phosphorylated; binding, competition with immobilised ligand; 1 µM): 13%

CSc1cccnc1N1CCN(Cc2nc3ccccc3[nH]2)CC1
remaining binding (ABL1 Y253F phosphorylated; cell-free assay, competition with immobilised ligand; 1 µM): 76%

N[C@H]1CCN(c2nccc(-c3cnn4ncccc34)n2)C1
remaining binding (ABL1 T315I; binding; 1 µM): 88%

O=C(NCC1CCOCC1)c1n[nH]cc1NC(=O)c1c(F)cccc1F
remaining binding (ABL1 F317L phosphorylated; binding, competition with immobilised ligand; 1 µM): 88%

CN(C(=O)c1ccccc1)c1cc(N(C)c2ccc3c(c2)CCc2ccc(C(=O)NCCN4CCOCC4)cc2C3=O)ccc1F
remaining binding (ABL1 F317L phosphorylated; cell-free assay, competition with immobilised ligand; 1 µM): 68%

F[C@@H]1CCN(c2nccc(-c3cnn4ncccc34)n2)C1
remaining binding (ABL1 T315I; binding; 1 µM): 100%

c1cncc(-c2cccc(Nc3nccc(NC4CCCCC4)n3)c2)c1
remaining binding (ABL1 F317L phosphorylated; binding, competition with immobilised ligand; 10 µM): 61%

CN(C)c1nccc(-c2cnn3ncccc23)n1
remaining binding (ABL1 E255K; binding; 1 µM): 60%

Nc1ncc2c(n1)-c1c([nH]c3ccc(C#CC4CC4)cc13)CCCC2
remaining binding (Tyrosine-protein kinase ABL1, non-phosphorylated (ABL1, Homo sapiens, UniProt P00519, T315I); binding, competition with immobilised ligand; 1 µM): 79%

O=C(Nc1c[nH]nc1C(=O)NC1CCNCC1)c1cc(F)cc(F)c1
remaining binding (ABL1 E255K phosphorylated; binding, competition with immobilised ligand; 1 µM): 100%

CC(=O)Nc1c(C(C)=O)c(=O)n(C)c2nc(-c3ccc(Cl)cc3Cl)c(-c3ccc(Cl)cc3)cc12
remaining binding (ABL1 F317L phosphorylated; cell-free assay, competition with immobilised ligand; 1 µM): 100%

COc1ncc2cc3ccccc3nc2c1C#N
remaining binding (ABL1 Y253F phosphorylated; cell-free assay, competition with immobilised ligand; 5 µM): 92%

CS(=O)(=O)N1CCCC(NC(=O)[C@H](CCC2CCCCC2)NC(=O)c2ccc(CNC(=O)c3cnc4ccccn34)cc2)C1 (stereo partly shown)
remaining binding (ABL1 Y253F phosphorylated; cell-free assay, competition with immobilised ligand; 0.1 µM): 76%

COc1ccnn2ncc(-c3ccnc(N(C)C)n3)c12
remaining binding (ABL1 E255K; binding; 1 µM): 86%
